Measurements gathered from unrelated publications.
Lines come from different studies, so protocols differ. pIC50: −log10 of the molar value.
Cell line: NCI-H23
Read-out: cell growth or viability

With COc1ccc(C(=O)/C=C/c2cccc3ccccc23)cc1S(N)(=O)=O the inhibition was 120% (SRB; 10 µM).
C[C@]12CC[C@@H]3c4ccc(O)cc4CC[C@H]3[C@@H]1CC[C@@H]2O has an EC90 of 78.5 µM (ATP luminescence; 72 h).
For CCCc1n(Cc2ccc3ccccc3n2)cc[n+]1Cc1ccc2ccccc2c1, the TGI was 10.6 µM (SRB).
With O=C(/C=C/c1ccc2c(=O)n(CC3CCCCC3)cnc2c1)NO the pIC50 was 5.64 (SRB; 48 h).
COc1ccccc1/C=C/C(=O)c1ccc(OC)c(S(N)(=O)=O)c1 has a GI50 of 2.3 µM (SRB; 48 h).
For O=C(/C=C/c1ccc2c(=O)n(CCO)cnc2c1)NO, the pIC50 was 5.38 (SRB; 48 h).
Cc1cc(C)n(C(=S)[S][Au][PH](CCCCCC[PH]([Au][S]C(=S)n2nc(C)cc2C)(c2ccccc2)c2ccccc2)(c2ccccc2)c2ccccc2)n1 gave a GI50 of 1.54 µM (SRB).
COc1ccc(C(=O)/C=C/c2cc3c(cc2Br)OCO3)cc1S(N)(=O)=O gave a GI50 of 4.3 µM (SRB; 48 h).
The TGI of CCc1n(Cc2ccc3ccccc3n2)cc[n+]1Cc1ccc2ccccc2c1 is reported as 3.23 µM (SRB).
Cc1cccc(-n2ncc(Br)c(Br)c2=O)c1 gave a pIC50 of 6.68 (resazurin; 96 h).
The TGI of c1ccc2cc(Cn3cc[n+](Cc4ccc5ccccc5c4)c3)ccc2c1 is reported as 10.1 µM (SRB).
COc1ccc(C(=O)/C=C/c2cccc(Cl)c2Cl)cc1S(N)(=O)=O has a GI50 of 3.8 µM (SRB; 48 h).
O=C1NCCc2[nH]c(-c3ccncc3)cc21 has a pIC50 of under 5.00.
The inhibition of COc1ccc(C(=O)/C=C/c2cccnc2)cc1S(N)(=O)=O is reported as 78% (SRB; 10 µM).
The TGI of CCc1n(Cc2ccc3ccccc3n2)cc[n+]1Cc1ccc2ccccc2n1 is reported as 8.66 µM (SRB).
The GI50 of COc1cccc(Oc2ccccc2NC(=O)CNC(=O)c2cccc3ccccc23)c1 is reported as 0.741 µM (SRB; 48 h).
COc1cc(-c2ccc(-c3ccc(C(=N)N)nc3)s2)cc(OC)c1OC has a GI50 of 6.4 µM (SRB).
